Data set [1] deals with Mus musculus. Nature of the data set: Anticonvulsant activity in mouse assessed as protection against subcutaneous pentylenetetrazole-induced seizures at 30 mg/kg, ip after 4 hrs. It counts as functional, organism-based. More on the design: dose 30 mg/kg. Summed up:
(§1)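 Swiss albino mice (20-24 g) were dosed ip with a suspension in 30% aqueous PEG 400 and challenged 0.5 h or 4 h later. Protection meant no threshold seizure (clonic spasms lasting at least 5 s). Scored as number protected/number tested, one mouse per dose and time.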

Data set [2] concerns Mus musculus. Nature of the data set: Neurotoxicity in mouse assessed as motor impairment at 30 mg/kg, ip after 0.5 hrs by rotarod test. Format: toxicity, organism-based. Also on record: dose 30 mg/kg, route intraperitoneal. The settings on record: in vivo. Summed up:
(§2)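 Swiss albino mice (20-24 g) were dosed ip with a suspension in 30% aqueous PEG 400 and tested 0.5 h or 4 h later. They were placed on a knurled wooden rod 1 inch in diameter, rotating at 6 rpm. Toxicity meant failure to stay on the rod for at least 1 min in each of three trials. Scored as number toxic/number tested (4 mice at 0.5 h, 2 at 4 h).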
(In the rotarod test animals must keep their balance on a rotating rod.)

Data set [3] deals with Mus musculus. Nature of the data set: Anticonvulsant activity in mouse assessed as protection against maximal electroshock-induced seizures at 100 mg/kg, ip after 0.5 hrs. It counts as functional, organism-based. More on the design: dose 100 mg/kg. Summed up: (§3)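 Swiss albino mice (20-24 g) received an ip suspension in 30% aqueous PEG 400 and were tested 0.5 h and 4 h after dosing. Shock was delivered through corneal electrodes from a constant current unit, with 0.9% saline dropped into the eyes first. Protection meant abolition of the hind limb tonic extension. Scored as number protected/number tested, one mouse per dose and time.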

Data set [4] deals with Mus musculus. Nature of the data set: Anticonvulsant activity in mouse assessed as protection against maximal electroshock-induced seizures at 300 mg/kg, ip after 0.5 hrs. More on the design: dose 300 mg/kg. It counts as functional, organism-based. Summed up:
as §3
(In general: The maximal electroshock test induces tonic seizures with an electrical stimulus.)

The subject of data set [5] is Mus musculus. The data set is described as follows: Anticonvulsant activity in mouse assessed as protection against subcutaneous pentylenetetrazole-induced seizures at 100 mg/kg, ip after 0.5 hrs. It counts as functional, organism-based. Also on record: dose 100 mg/kg. Put shortly:
as §1

Data set [6] concerns Mus musculus. Nature of the data set: Anticonvulsant activity in mouse assessed as protection against subcutaneous pentylenetetrazole-induced seizures at 100 mg/kg, ip after 4 hrs. Format: functional, organism-based. More on the design: dose 100 mg/kg. Summed up: as §1
Data set [7] relates to Mus musculus. Nature of the data set: Anticonvulsant activity in mouse assessed as protection against subcutaneous pentylenetetrazole-induced seizures at 30 mg/kg, ip after 0.5 hrs. Format: functional, organism-based. More on the design: dose 30 mg/kg. Put shortly: as §1
Data set [8] concerns Mus musculus. Nature of the data set: Anticonvulsant activity in mouse assessed as protection against subcutaneous pentylenetetrazole-induced seizures at 300 mg/kg, ip after 0.5 hrs. Also on record: dose 300 mg/kg. It counts as functional, organism-based. Put shortly:
as §1

Data set [9] has as its system Mus musculus. The data set is described as follows: Neurotoxicity in mouse assessed as motor impairment at 300 mg/kg, ip after 4 hrs by rotarod test. Format: toxicity, organism-based. More on the design: dose 300 mg/kg, route intraperitoneal. The settings on record: in vivo. Summed up: as §2
The test system of data set [10] is Mus musculus. The data set is described as follows: Neurotoxicity in mouse assessed as motor impairment at 100 mg/kg, ip after 0.5 hrs by rotarod test. It counts as toxicity, organism-based. Also on record: dose 100 mg/kg, route intraperitoneal. Conditions: in vivo. Summed up:
as §2

For data set [11], the system named is Mus musculus. The data set is described as follows: Anticonvulsant activity in mouse assessed as protection against maximal electroshock-induced seizures at 300 mg/kg, ip after 4 hrs. Format: functional, organism-based. Also on record: dose 300 mg/kg. Put shortly: as §3
Data set [12] deals with Mus musculus. The data set is described as follows: Anticonvulsant activity in mouse assessed as protection against maximal electroshock-induced seizures at 100 mg/kg, ip after 4 hrs. Format: functional, organism-based. Also on record: dose 100 mg/kg. Put shortly: as §3
Data set [13] deals with Mus musculus. Nature of the data set: Neurotoxicity in mouse assessed as motor impairment at 30 mg/kg, ip after 4 hrs by rotarod test. More on the design: dose 30 mg/kg, route intraperitoneal. The settings on record: in vivo. It counts as toxicity, organism-based. Put shortly:
as §2

For data set [14], the system named is Mus musculus. Nature of the data set: Neurotoxicity in mouse assessed as motor impairment at 300 mg/kg, ip after 0.5 hrs by rotarod test. It counts as toxicity, organism-based. Also on record: dose 300 mg/kg, route intraperitoneal. Conditions: in vivo. Summed up:
as §2

The test system of data set [15] is Mus musculus. Nature of the data set: Anticonvulsant activity in mouse assessed as protection against maximal electroshock-induced seizures at 30 mg/kg, ip after 4 hrs. It counts as functional, organism-based. Also on record: dose 30 mg/kg. Put shortly: as §3
Data set [16] deals with Mus musculus. The data set is described as follows: Neurotoxicity in mouse assessed as motor impairment at 100 mg/kg, ip after 4 hrs by rotarod test. Conditions: in vivo. Also on record: dose 100 mg/kg, route intraperitoneal. It counts as toxicity, organism-based. Summed up: as §2
In data set [17] the test system is Mus musculus. The data set is described as follows: Anticonvulsant activity in mouse assessed as protection against subcutaneous pentylenetetrazole-induced seizures at 300 mg/kg, ip after 4 hrs. Format: functional, organism-based. More on the design: dose 300 mg/kg. Put shortly: as §1
Data set [18] relates to Mus musculus. The data set is described as follows: Anticonvulsant activity in mouse assessed as protection against maximal electroshock-induced seizures at 30 mg/kg, ip after 0.5 hrs. It counts as functional, organism-based. Also on record: dose 30 mg/kg. Put shortly:
as §3

Data on eight molecules can be found in ChEMBL document CHEMBL2086248, “Synthesis of some novel 1-(2-naphthyl)-2-(imidazol-1-yl)ethanone oxime ester derivatives and evaluation of their anticonvulsant activity” (Eur J Med Chem, 2012).

Active and inactive are the calls of the source.

For the molecule `Cl.O=C(O/N=C(\Cn1ccnc1)c1ccc2ccccc2c1)c1ccc(-c2ccccc2)cc1`, the outcome in [1], in data set [3], in data set [4], in [5], in data set [6] and in data set [7] was inactive. Moreover, the result in data set [8], in data set [12], in data set [15], in data set [17] and in data set [18] was inactive. Also, the Activity result in data set [2], in data set [9], in data set [10], in data set [13], in data set [14] and in [16] was “Non-toxic” each time. For the same molecule, the result in [11] was Active.
For `O=C(O/N=C(\Cn1ccnc1)c1ccc2ccccc2c1)c1ccccc1`, the result in [1], in data set [5], in [6], in data set [7], in [8] and in data set [18] was inactive. Besides, the Activity entry in data set [2], in data set [9], in [10], in data set [13], in data set [14] and in data set [16] was “Non-toxic” each time. The result in [3], in data set [4], in [11], in [12], in [15] and in [17] was Active.
`Cc1ccccc1C(=O)O/N=C(\Cn1ccnc1)c1ccc2ccccc2c1`: the outcome in [1], in [3], in data set [5], in data set [6], in [7] and in [8] was inactive. For the same molecule, the result in data set [12], in data set [15], in data set [17] and in data set [18] was inactive. The Activity entry in data set [2], in data set [9], in [10], in [13], in [14] and in data set [16] was “Non-toxic” in each case. For the same molecule, the outcome in [4] and in data set [11] was Active.
Consider `CCCC(CCC)C(=O)[O-].[Na+]` [VALPROATE SODIUM], for which the outcome in [1], in data set [3], in [5], in data set [6], in data set [7] and in data set [11] was inactive. For the same molecule, the outcome in data set [12], in data set [15], in [17] and in data set [18] was inactive. Further, the Activity result in data set [2], in data set [9], in data set [10], in [13], in data set [14] and in data set [16] was “Non-toxic” in each case. Further, the outcome in data set [4] and in [8] was Active.
As for `O=C(O/N=C(\Cn1ccnc1)c1ccc2ccccc2c1)c1ccc(Cl)cc1`, the outcome in data set [1], in data set [6] and in data set [17] was Active. Further, the Activity result in data set [2], in [9], in [10], in [13], in data set [14] and in [16] was “Non-toxic” each time. The outcome in [3], in data set [4], in data set [5], in data set [7], in data set [8] and in data set [11] was inactive. Moreover, the result in [12], in data set [15] and in [18] was inactive.
Consider `O=C(O/N=C(\Cn1ccnc1)c1ccc2ccccc2c1)c1cccc(Br)c1`, for which the result in data set [1], in data set [5], in data set [6], in data set [7], in data set [8] and in data set [11] was inactive. Moreover, the outcome in data set [12], in [15], in data set [17] and in data set [18] was inactive. For the same molecule, the Activity result in data set [2], in data set [9], in data set [10], in data set [13], in data set [14] and in [16] was “Non-toxic” throughout. For the same molecule, the result in [3] and in [4] was Active.
On to `Cl.O=C(/C=C/c1ccccc1)O/N=C(\Cn1ccnc1)c1ccc2ccccc2c1`, for which the result in [1], in data set [5], in data set [6], in data set [7], in data set [8] and in data set [11] was inactive. Also, the result in [12], in data set [15] and in data set [17] was inactive. The Activity entry in [2], in [9], in [10], in data set [13], in data set [14] and in data set [16] was “Non-toxic” in each case. Moreover, the result in data set [3], in data set [4] and in data set [18] was Active.
In the case of `NC(=O)N1c2ccccc2C=Cc2ccccc21` [CARBAMAZEPINE], the result in [1], in data set [5], in data set [7] and in data set [15] was inactive. Also, the Activity entry was “Non-toxic” in data set [2]; “Non-toxic” in data set [9]; “Non-toxic” in data set [10]; “Non-toxic” in [13]; “Toxic” in data set [14]; “Non-toxic” in data set [16]. Further, the outcome in data set [3], in data set [4], in data set [6], in data set [8], in data set [11] and in data set [12] was Active. Moreover, the outcome in data set [17] and in data set [18] was Active.
